In the library only some 1.4% were active in any assay of this set; here they are far more common.
UCH37 inh: inhibitors of human UCH37 deubiquitinase, primary screen, biochemical, Ub-AMC cleavage, fluorescence; 330,000 tested, 0.33% active; AID 588478, 2011; inhibition, % (concentration not given with the values); purified proteasome/UCH37; Ubiquitin carboxyl-terminal hydrolase isozyme L5 (Homo sapiens), Q9Y5K5;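 active = mean inhibition over replicate wells above about 20%, limit read from the data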;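 also: 0% = compound-free wells with enzyme and 100% = wells lacking proteasome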
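system = Proteasome-associated human UCH37 deubiquitinase | amount = 0.15 nM proteasome as dispensed | medium = pH 7.4 Tris-HCl (50 mM) with ovalbumin, ATP-MgCl2, DTT | incubation = 30 min preincubation with enzyme, 25 min cleavage at room temperature | detection = AMC fluorescence 355/460 nm | read-out basis = percent inhibition | controls = no-proteasome and no-compound wells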
CTSL1 counter: Fasciola hepatica cathepsin L1 inhibitors, primary screen, counter-screen for PFM18AAP inhibitor project, biochemical, QFRET, fluorogenic peptide substrate. recombinant F. hepatica cathepsin L1, Z-Leu-Arg-MCA fluorescence. inhibition, % at 5.96 µM. 300,000 tested, 0.49% active. AID 1906, 2009;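 active = inhibition above the mean of all tested compounds plus 3 SD, set per screening campaign, cut at about 17% in these data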;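 also: 0% = plate median of test compound wells and 100% = 1 µM Z-Phe-Ala-diazomethylketone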
UBC9 SUMO inh: inhibitors of in vitro SUMOylation cascade, primary screen, biochemical, HTRF, uHTS; SUMO-conjugating enzyme UBC9 (Homo sapiens), P63279; inhibition, % at 35 µM; 290,000 tested, 0.36% active; HTRF SUMOylation assay, SAE1/SAE2 + UBC9; AID 2006, 2009; in the data active = inhibition above about 50%, passing the limit was not always enough; inconclusive = no clear call, values can overlap the other calls
Neddylation inh: inhibitors of cullin neddylation, primary screen, biochemical, TR-FRET, uHTS, NAE and Ubc12. NEDD8-conjugating enzyme Ubc12 (Homo sapiens) + NEDD8-activating enzyme E1 regulatory …. inhibition, % at 25 µM. 360,000 tested, 0.58% active; in the data active = inhibition above about 36%
Target sequence (P61081 whole entry, looked up): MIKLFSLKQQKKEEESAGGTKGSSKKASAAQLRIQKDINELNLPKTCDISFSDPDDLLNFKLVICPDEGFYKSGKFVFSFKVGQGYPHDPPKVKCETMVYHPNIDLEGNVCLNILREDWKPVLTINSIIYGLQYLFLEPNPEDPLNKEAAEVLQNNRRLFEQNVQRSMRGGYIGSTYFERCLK
Target sequence (Q13564 whole entry, looked up): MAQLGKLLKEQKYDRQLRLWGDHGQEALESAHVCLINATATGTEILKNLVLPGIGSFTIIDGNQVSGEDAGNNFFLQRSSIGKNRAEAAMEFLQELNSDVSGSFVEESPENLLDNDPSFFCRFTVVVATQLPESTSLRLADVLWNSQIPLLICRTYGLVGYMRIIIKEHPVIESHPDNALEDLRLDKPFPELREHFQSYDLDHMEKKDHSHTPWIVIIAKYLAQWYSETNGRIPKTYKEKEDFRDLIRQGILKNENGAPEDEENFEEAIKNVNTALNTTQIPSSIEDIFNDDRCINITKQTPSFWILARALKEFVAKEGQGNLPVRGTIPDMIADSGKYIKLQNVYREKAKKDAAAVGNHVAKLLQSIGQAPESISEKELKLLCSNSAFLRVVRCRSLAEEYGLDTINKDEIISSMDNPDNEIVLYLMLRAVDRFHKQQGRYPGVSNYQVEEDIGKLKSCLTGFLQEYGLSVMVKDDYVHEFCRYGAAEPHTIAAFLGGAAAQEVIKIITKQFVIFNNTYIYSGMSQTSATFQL
UCH37 confirm: retest of human UCH37 deubiquitinase inhibitors, confirmation, biochemical, Ub-AMC cleavage rate, fluorescence | Proteasome-bound UCH37 | shares compounds with UCH37 inh | inhibition, % at 20 µM | 480 tested, 27% active;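 active = average inhibition over replicates above about 50%, so the earlier screening hit is confirmed, limit read from the data; inactive = the rest, counted as false positives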;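 also: based on cleavage rate fitted by regression over a 30 min kinetic read; 0% = proteasome plus Ub-AMC and 100% = Ub-AMC without proteasome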
* marks the source's active call; other numbers are inactive results; u = inconclusive; x = no result given.

SMILES	UCH37 inh	CTSL1 counter	UBC9 SUMO inh	Neddylation inh	UCH37 confirm
O=C(COc1cccc(Br)c1)NN=CC(=O)c1ccccc1	1	x	x	x	x
Oc1ccc(N=Nc2ccc(Br)cc2)c(O)c1	x	9	7	-36	x
Cc1oc2c(c1C(=O)c1ccccc1)C(=O)C(=O)c1ccccc1-2	49*	15	93*	-57	33
CN(Cc1ccco1)c1ncnc2ccc(-c3ccccc3Cl)cc12	-1	x	x	-42	x
Cc1ccc(C(C(=O)NC2CCCC2)N(Cc2ccc3c(c2)OCO3)C(=O)Cc2cccs2)cc1 (stereo not given)	36*	-2	-4	2	-13
COc1ccc(C=NNC(=O)Cn2cnc3c2c(=O)n(C)c(=O)n3C)c(OC)c1OC	5	x	x	x	x
Cc1cc(NC2=CC(=O)C(=O)c3ccccc32)no1	x	x	x	-54	x
O=C(COC(=O)c1ccc([N+](=O)[O-])s1)NCc1ccc(F)cc1	65*	80*	5	-33	25
CC(NC(=O)COC(=O)c1ccc([N+](=O)[O-])s1)c1ccccc1 (stereo not given)	33*	33*	-5	-24	12
O=C(COC(=O)c1ccc([N+](=O)[O-])o1)NC1CCCC1	32*	x	x	-35	10
O=C1c2ccccc2C(=O)c2[nH]c(=O)[nH]c21	41*	31*	0	-133	48
O=C1CN(C(=O)COC(=O)c2cccs2)c2ccccc2N1	2	x	x	-4	x
O=C(NCCCn1ccnc1)c1ccccc1NS(=O)(=O)c1ccc(F)c(F)c1	-1	0	2	-8	x
CC1(C)CCCC2=C1CC1C(=O)N(Cc3cccnc3)C(=O)C1C2 (stereo not given)	39*	3	13	15	46
Nc1nnc(SCC(=O)Nc2cc(S(=O)(=O)N3CCOCC3)ccc2N2CCCC2)s1	5	x	x	-17	x
Cc1occc1C(=O)NN=Cc1ccc2c(c1)OCO2	4	x	x	x	x
Cn1cnc([N+](=O)[O-])c1S(=O)(=O)c1ccc(Cl)cc1	49*	x	11	-5	13
FC(F)(F)c1ccc(Cl)c(NC(=S)NN=Cc2ccccc2Cl)c1	4	x	x	x	x
CC(C)NC(=O)/C(C#N)=C\c1ccc(N(C)C)o1	37*	5	6	-158	36
Nc1ccc2c(O)cc(S(=O)(=O)O)cc2c1	-113	x	x	21	x
O=C(O)c1cc(NN=Cc2ccc3c(c2)OCO3)ccc1Cl	7	x	x	x	x
Cc1oc2c(c1C(=O)O)C(=O)c1ccccc1C2=O	49*	2	57	-30	46
O=C(NN=Cc1ccco1)C1CC1c1ccccc1 (stereo not given)	4	x	x	x	x
O=C1NNC(c2ccccc2)=N/C1=C\c1ccccc1Cl	34*	x	81	-18	74*
CC(=NNc1ccc([N+](=O)[O-])cc1)c1ccc(O)cc1	3	x	x	x	x
SMILES	UCH37 inh	CTSL1 counter	UBC9 SUMO inh	Neddylation inh	UCH37 confirm
CC(C)(C)OC(=O)NCc1ccc(CNC(=O)c2[nH]cnc2C(=O)NC2CCN(C(=O)OC(C)(C)C)CC2)cc1	39*	x	x	-4	-16
Cc1ccc(C(COc2ccccc2O)=NO)cc1	5	x	x	x	x
Cc1ccc(NC(=O)C2=C(O)c3sccc3N(C)S2(=O)=O)cc1	14	11	-5	-5	x
CCCOc1ccc(/C(O)=C2/C(=O)C(=O)N(CCN(C)C)C2c2ccc(O)c(OC)c2)cc1 (stereo not given)	22*	x	-16	-2	-6
NC(=NOC(=O)CCCOc1ccccc1)c1ccc([N+](=O)[O-])cc1	2	x	x	x	x
COc1cc(OC)c(OC)cc1/C=C1\Oc2cc(OCC(=O)N3Cc4ccccc4C[C@H]3C(=O)O)ccc2C1=O	27*	3	25	6	18
O=S(=O)(O)c1cc(O)c(N=Nc2ccc(O)cc2O)c2ccccc12	31*	x	x	-133	51*
COc1ccc(CSCC(=O)NN=Cc2ccccc2O)cc1	-9	x	x	x	x
CN(CCc1ccccn1)C1CCCN(S(=O)(=O)c2ccccc2)C1 (stereo not given)	1	-1	-5	-12	x
O=C1C2C3CCCC3=C3CCCC3C2C(=O)N1c1ccc(Cl)cc1 (stereo not given)	63*	6	2	7	75*
COc1ccc(C2/C(=C(\O)c3ccc(OC)c(Cl)c3)C(=O)C(=O)N2CCN(C)C)cc1 (stereo not given)	34*	0	3	-17	14
COc1ccc(OC)c(C=NNC(=O)c2ccc(N(C)S(=O)(=O)c3ccccc3)cc2)c1	-156	x	x	x	x
Cc1ccc(C(=O)OCC(=O)NC2CCCCC2)o1	x	5	-5	-2	x
COc1ccc(C2=NN(C(=S)Nc3ccccc3)C(c3ccccc3)C2)cc1 (stereo not given)	2	1	-8	-77	x
O=C(COC(=O)c1ccc([N+](=O)[O-])s1)NNC(=O)c1ccccc1	80*	x	x	-10	19
O=C(COC(=O)c1ccc([N+](=O)[O-])o1)NC1CCCCC1	26*	x	x	-17	19
COc1ccc(OC)c(C2C3=C(N=c4sc(=Cc5cccc(O)c5)c(=O)n42)c2ccccc2CC3)c1 (stereo not given)	2	x	x	x	x
CC(C)CNC(=O)COc1cccc(C(=O)NCc2ccccc2)c1	36*	4	-13	9	12
CCCCCCCCCCCCCCCCn1cc[n+](CC(C)=O)c1	85*	x	6	6	96*
CCn1c(SCC(=O)NN=Cc2ccccc2OCC(=O)O)nnc1-c1ccc(Cl)cc1	4	x	x	x	x
CC1CCCCC1NC(=O)COC(=O)c1ccc([N+](=O)[O-])o1 (stereo not given)	30*	x	x	-23	1
COc1ccc(NC(=S)Nc2ccc3nsnc3c2)cc1	40*	99*	97	-33	36
CC(C)n1cc(/C=C/c2cc[n+](C)cc2)c2ccccc21	28*	x	17	-129	19
CN(C)C=NNC(=O)C1Cc2c(ccc3ccccc23)O1 (stereo not given)	3	x	x	x	x
O=C(O)c1cccc(NC2=C(n3nnc4ccccc43)C(=O)c3ccccc3C2=O)c1	52*	5	25	-52	55*
SMILES	UCH37 inh	CTSL1 counter	UBC9 SUMO inh	Neddylation inh	UCH37 confirm
CCN(CC)c1ccc(/C=C(/C#N)C(=O)NC(C)C)o1	29*	5	4	-157	28
CCOC(=O)N1CCN(C2=C(NS(=O)(=O)c3ccc(C)cc3)C(=O)c3ccccc3C2=O)CC1	42*	6	64	-63	53*
COc1ccc(S(=O)(=O)Nc2cccc3ccc(O)cc23)cc1	4	-6	x	-16	x
NC(=O)C1CCN(C2=C(NS(=O)(=O)c3ccc(Cl)cc3)C(=O)c3ccccc3C2=O)CC1	33*	4	52	-39	30
CC(=O)Nc1cccc(C(C)=NNC(=O)c2cc(-c3ccncc3)nc3ccccc23)c1	1	x	x	x	x
O=S(=O)(c1ccc(Cl)c(NC(=S)NN=Cc2c(F)cccc2F)c1)N1CCOCC1	2	x	x	x	x
C=CCOc1ccccc1C=NNC(=O)Cc1ccccc1	2	x	x	x	x

Screening data: PubChem, several laboratories
